Measurements of several laboratories.
Lines come from different studies, so protocols differ.
Organism: Staphylococcus aureus
Effect on: microbial growth

CN[C@H](CC(C)C)C(=O)N[C@H]1C(=O)N[C@@H](CC(N)=O)C(=O)N[C@H]2C(=O)N[C@H]3C(=O)N[C@H](C(=O)N[C@H](C(=O)O)c4cc(O)cc(O)c4-c4cc3ccc4O)[C@H](O[C@H]3C[C@](C)(N)[C@@H](O)[C@H](C)O3)c3ccc(c(Cl)c3)Oc3cc2cc(c3O[C@@H]2O[C@H](CO)[C@@H](O)[C@H](O)[C@H]2O[C@H]2C[C@](C)(NCc3ccc(-c4ccc(Cl)cc4)cc3)[C@@H](O)[C@H](C)O2)Oc2ccc(cc2Cl)[C@H]1O — MIC (broth dilution): 2 µM
CC[C@H]1OC(=O)[C@H](C)[C@@H](O[C@H]2C[C@@](C)(OC)[C@@H](O)[C@H](C)O2)[C@H](C)[C@@H](O[C@@H]2O[C@H](C)C[C@H](N(C)C)[C@H]2O)[C@](C)(O)C[C@@H](C)/C(=N\OCOCCOC)[C@H](C)[C@@H](O)[C@]1(C)O — MIC (agar dilution; ATCC29213): 4 µg/mL
O=C(N[C@H](CO)[C@H](O)c1ccc([N+](=O)[O-])cc1)C(Cl)Cl — MIC (broth dilution): 64 µg/mL
CCCCCCCCN=c1ccn(CCCCCCCCCCn2ccc(=NCCCCCCCC)cc2)cc1 — MIC (MSSA): 0.5 µM
COc1c(N2C[C@@H]3CCCN[C@@H]3C2)c(F)cc2c(=O)c(C(=O)O)cn(C3CC3)c12 — MIC (agar dilution; ATCC43300): 0.5 µg/mL
COc1cccc(OC)c1C(=O)N[C@@H]1C(=O)N2[C@@H]1SC(C)(C)[C@@H]2C(=O)O — MIC (broth dilution; USA300): > 64 µg/mL
CCCCCCC#Cc1cncc(-c2nnc(SCc3cc([N+](=O)[O-])cc([N+](=O)[O-])c3)n2CCCN)c1 — MIC (broth dilution; MRSA): 8 to 16 µg/mL
CCN1CCC(CCNCc2cc3cc(Br)ccc3nc2SCc2ccccc2)CC1 — MIC (broth dilution): 32 µg/mL
CC(=O)C1=NN(c2ccc([N+](=O)[O-])cc2)C(=C(C#N)C(=O)c2ccc(Nc3cnccn3)cc2)S1 — MIC (broth dilution; ATCC25923): 6.25 µg/mL
CCC[C@@H]1C[C@@H](C(=O)N[C@@H]([C@H]2O[C@H](SC)[C@H](O)[C@@H](O)[C@H]2O)[C@@H](C)O)N(C)C1 — MIC (broth dilution; ATCCBAA44 BAA44): > 64 µg/mL
CC(=O)NC[C@H]1CN(c2ccc(N3CCOCC3)c(F)c2)C(=O)O1 — MIC (agar dilution; ATCC25923): 1 µg/mL
Cc1ccc2[nH]nc(-c3nnc(Nc4ccc(C)c(C)c4)s3)c2c1 — MIC (ATCC29213): 94.2 µg/mL
CCCCCCC#Cc1cncc(-c2nnc(SCc3cc([N+](=O)[O-])cc([N+](=O)[O-])c3)n2C2CCNCC2)c1 — MIC (broth dilution; MRSA): 8 µg/mL
CN[C@H](CC(C)C)C(=O)N[C@H]1C(=O)N[C@@H](CC(N)=O)C(=O)N[C@H]2C(=O)N[C@H]3C(=O)N[C@H](C(=O)N[C@H](C(=O)O)c4cc(O)cc(O)c4-c4cc3ccc4O)[C@H](O)c3ccc(c(Cl)c3)Oc3cc2cc(c3O[C@@H]2O[C@H](CO)[C@@H](O)[C@H](O)[C@H]2O[C@H]2C[C@](C)(N)[C@H](O)[C@H](C)O2)Oc2ccc(cc2Cl)[C@H]1O — MIC (MRSA): 0.5 µg/mL
COc1ccc(C=NNC(=O)CSc2nc3c(C)cccc3c(=O)n2-c2ccccc2)cc1OS(C)(=O)=O — MIC (broth dilution): 12.5 µg/mL
CC1(C)S[C@@H]2[C@H](NC(=O)[C@H](N)c3ccc(O)cc3)C(=O)N2[C@H]1C(=O)O — MIC (broth dilution; USA300): 64 µg/mL
CCCCCCC#Cc1cncc(-c2nnc(SCc3ccc(Cl)cc3)n2CCCN)c1 — MIC (broth dilution; ATCC29213): 8 µg/mL
COc1c(N2C[C@@H]3CCCN[C@@H]3C2)c(F)cc2c(=O)c(C(=O)O)cn(C3CC3)c12 — MIC (broth dilution; ATCC33591 MRSA): 0.125 µg/mL
[H]/N=C(/N)N[C@H]1[C@H](O)[C@@H](O)[C@H](O[C@@H]2O[C@@H](C)[C@](O)(C=O)[C@H]2O[C@@H]2O[C@@H](CO)[C@H](O)[C@@H](O)[C@@H]2NC)[C@@H](N/C(N)=N\[H])[C@@H]1O — MIC (broth dilution; ATCC6538): 15 µg/mL
c1ccc(CSc2nc3ccccc3cc2CNCc2ccc(CN3CCCC3)cc2)cc1 — MIC (broth dilution): 64 µg/mL
N=c1sc(C(=O)c2ccc(Nc3cnccn3)cc2)nn1-c1ccc([N+](=O)[O-])cc1 — MIC (broth dilution; ATCC25923): 3.12 µg/mL
CC1(C)S[C@@H]2[C@H](NC(=O)[C@H](N)c3ccccc3)C(=O)N2[C@H]1C(=O)O — MIC (broth dilution; ATCC25923; 12 h): 0.13 µg/mL
C=C[C@]1(C)C[C@@H](OC(=O)CS[C@@H]2C[C@H]3CC[C@@H](C2)N3C)[C@]2(C)[C@H](C)CC[C@]3(CCC(=O)[C@H]32)[C@@H](C)[C@@H]1O — MIC (agar dilution; ATCC43300): 0.0625 µg/mL
c1ccc(CSc2nc3ccccc3cc2CNCc2ccc(N3CCCCC3)cc2)cc1 — MIC (broth dilution): > 128 µg/mL
CCCCCCC#Cc1cncc(-c2nnc(SCc3ccc([N+](=O)[O-])o3)n2CCCN)c1 — MIC (broth dilution; MRSA): > 64 µg/mL
Cc1onc(-c2ccccc2)c1C(=O)N[C@@H]1C(=O)N2[C@@H]1SC(C)(C)[C@@H]2C(=O)O — MIC (ATCC29213 MSSA; drug-resistant strain): 0.25 µg/mL
CC(=O)c1ccc2cc(S(=O)(=O)NCc3ccccc3)ccc2c1 — MIC (broth dilution; ATCC25923): 40000 µg/mL
CC1(C)S[C@@H]2[C@H](NC(=O)[C@H](N)c3ccccc3)C(=O)N2[C@H]1C(=O)O — MIC (agar dilution; ATCC29213): 16 µg/mL
CC(=O)C1=NN(c2ccccc2)C(=C(C#N)C(=O)c2ccc(Nc3cnccn3)cc2)S1 — MIC (broth dilution; ATCC25923): 50 µg/mL
CC[C@H]1OC(=O)[C@H](C)[C@@H](O[C@H]2C[C@@](C)(OC)[C@@H](O)[C@H](C)O2)[C@H](C)[C@@H](O[C@@H]2O[C@H](C)C[C@H](N(C)C)[C@H]2O)[C@](C)(O)C[C@@H](C)C(=O)[C@H](C)[C@@H](O)[C@]1(C)O — MIC (broth dilution; ATCCBAA44 BAA44): > 64 µg/mL
COc1ccc(N2N=C(C(=O)c3ccc(Nc4cnccn4)cc3)SC2=C(C#N)C#N)cc1 — MIC (broth dilution; ATCC25923): 3.12 µg/mL
CCCCCCCCCCCC[N+](C)(C)Cc1ccccc1 — MIC (MSSA): 4 µM
CN[C@H](CC(C)C)C(=O)N[C@H]1C(=O)N[C@@H](CC(N)=O)C(=O)N[C@H]2C(=O)N[C@H]3C(=O)N[C@H](C(=O)N[C@H](C(=O)O)c4cc(O)cc(O)c4-c4cc3ccc4O)[C@H](O)c3ccc(c(Cl)c3)Oc3cc2cc(c3O[C@@H]2O[C@H](CO)[C@@H](O)[C@H](O)[C@H]2O[C@H]2C[C@](C)(N)[C@H](O)[C@H](C)O2)Oc2ccc(cc2Cl)[C@H]1O — MIC (broth dilution; ATCCBAA44 BAA44): 1 µg/mL
Cc1ccc2[nH]nc(-c3nnc(Nc4ccc(O)cc4)s3)c2c1 — MIC (ATCC29213): 18.3 µg/mL
[H]/N=C(\N/C(=N/[H])NCCCCCCNC(=N)NC(=N)Nc1ccc(Cl)cc1)Nc1ccc(Cl)cc1 — MIC (MRSA USA300; drug-resistant strain): 1 µM
Cc1cc(Nc2nnc(-c3n[nH]c4ccc(C)cc34)s2)cc([N+](=O)[O-])c1 — MIC (ATCC29213): 78 µg/mL
CC1(C)S[C@@H]2[C@H](NC(=O)[C@H](N)c3ccccc3)C(=O)N2[C@H]1C(=O)O — MIC (broth dilution; MRSA): 345 µM
Brc1ccc2nc(SCc3ccccc3)c(CNCc3ccc(CN4CCCC4)cc3)cc2c1 — MIC (broth dilution): 32 µg/mL
Cc1ccc2[nH]nc(-c3nnc(Nc4ccc(Br)cc4)s3)c2c1 — MIC (ATCC29213): 154 µg/mL
